Key:
[1] = tested on: Primary human retinal microvascular endothelial cells (ACBRI-181); assay: DMOG chemical hypoxia model; assay type: cell-based; conditions: DHA 50μM, AICAR 0.5mM; DMOG 400 μM 24h
Method in brief: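 Primary human retinal microvascular endothelial cells (passage 6–8) grown in endothelial growth medium with 10% FBS. At 70% confluence, exposed 24 h to DMOG 400 μM with or without AICAR 0.5 mM or DHA 50 μM. HIF-1α, HIF-2α, VEGF, ZO-1 and vimentin assessed by immunofluorescence, plus a cell migration assay. AMPK activity by western blot.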

Arrb2+/+ beta cells = assay: F-actin depolymerisation, phalloidin staining; assay type: cell-based, mouse; conditions: 1μmol/l
Method in brief: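 F-actin depolymerisation assessed by Alexa Fluor 488-conjugated phalloidin staining. FAK phosphorylation assessed by immunofluorescence.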

C2C12 murine myotubes = assay: ATPγS glucose uptake; assay type: cell-based; conditions: 100 μM
adiponectin receptor = assay: HFD-fed DBA/2J mice with AdipoRon, 9 weeks; assay type: in vivo, mouse; conditions: HFD supplemented with AdipoRon
[2] = i.v. beta-hydroxybutyrate infusion crossover study, T2D; assay type: in vivo, human
CREDENCE trial = assay type: in vivo, human
[3] = tested on: patients with type 2 diabetes and CKD; assay: CREDENCE acute eGFR decline; assay type: in vivo, human; conditions: week 3
[4] = 6 weeks
Notch pathway = assay: PHA-activated co-cultures of obASCs and MNCs; assay type: cell-based, human; conditions: PHA-activated obASC/MNC co-cultures
Method in brief: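 Human obese adipose-derived stem cells were co-cultured with mononuclear cells under phytohemagglutinin A activation, with or without the Notch inhibitor DAPT. Separately, the stem cells were transfected or not with Dner-targeting siRNA. Cytokine secretion into the medium was measured by ELISA, and expression by RT-qPCR.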

[5] = Empagliflozin 4-week crossover study, cardiac PET/CT; assay type: in vivo, human
[6] = tested on: isolated diabetic mouse hearts; assay: Langendorff-perfused db/db hearts, stable isotope analysis
[7] = 24-week empagliflozin appetite trial in overweight/obesity and T2D; assay type: in vivo, human
rats with CHF = assay type: in vivo, rat; conditions: 30 mg/kg PO
[8] = tested on: patients with T2D and CV disease; assay: EMPA-REG OUTCOME post hoc analyses; design: species or system human; conditions: in vivo
[9] = ACCORD trial, cardiovascular autonomic neuropathy; assay type: in vivo, human; conditions: 95%CI 0.78 - 1.07
[10] = iv bolus of purified MGO in mice, immune cell numbers; assay type: in vivo, mouse
[11] = tested on: human retinal endothelial cells (hRECs); assay: MGO exposure of human retinal endothelial cells; assay type: cell-based; conditions: 500μM, 72h
Rev-erbα = Rev-erbα agonist and antagonist in beta cells and human islets; assay type: cell-based; conditions: INS-1E cells and human islets
Method in brief: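 Cells used were rat INS-1E, human EndoC-βH1 and human islets. Rev-erbα was modulated with agonist, antagonist or siRNA knock-down. Stress was glucotoxicity (INS-1E, EndoC-βH1) or cytokines (INS-1E, human islets). Glucose-induced insulin secretion was read by HTRF, apoptosis as cleaved caspase-3, and Rev-erbα protein by western blot.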

neprilysin [12] = biological target: neprilysin (Mus musculus, UniProt Q61391); assay: Exogenous glucagon after sacubitril in mice; assay type: in vivo; conditions: 0.7 nmol/g; glucagon 96 ng/g; n=10
neprilysin (Mus musculus, UniProt Q61391), sequence (Q61391 whole entry): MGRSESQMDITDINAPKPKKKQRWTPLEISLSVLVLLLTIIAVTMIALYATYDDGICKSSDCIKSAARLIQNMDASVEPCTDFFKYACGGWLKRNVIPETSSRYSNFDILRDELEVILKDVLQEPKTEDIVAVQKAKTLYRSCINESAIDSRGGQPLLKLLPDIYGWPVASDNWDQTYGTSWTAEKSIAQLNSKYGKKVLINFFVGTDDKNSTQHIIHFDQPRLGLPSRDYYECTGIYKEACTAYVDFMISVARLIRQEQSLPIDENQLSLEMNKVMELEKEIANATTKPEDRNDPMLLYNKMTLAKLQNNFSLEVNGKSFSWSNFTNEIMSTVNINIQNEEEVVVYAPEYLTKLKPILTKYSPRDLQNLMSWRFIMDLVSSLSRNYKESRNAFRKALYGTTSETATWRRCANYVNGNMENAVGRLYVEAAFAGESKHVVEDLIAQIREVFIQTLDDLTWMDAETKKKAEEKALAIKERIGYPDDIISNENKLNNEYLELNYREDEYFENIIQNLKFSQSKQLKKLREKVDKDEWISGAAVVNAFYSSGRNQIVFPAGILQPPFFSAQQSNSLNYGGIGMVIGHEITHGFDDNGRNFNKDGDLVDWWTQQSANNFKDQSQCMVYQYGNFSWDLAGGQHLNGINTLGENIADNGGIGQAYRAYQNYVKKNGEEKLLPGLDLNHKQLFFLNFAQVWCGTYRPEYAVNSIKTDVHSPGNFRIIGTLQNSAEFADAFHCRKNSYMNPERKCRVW

[13] = Intrajejunal metformin with or without bile exclusion or TCA, T2DM; assay type: in vivo, human; conditions: metformin with TCA 4 g supplementation; endogenous bile included
[14] = tested on: differentiated adipocytes (wild type); assay: Adipocyte glucose uptake after dexamethasone; assay type: cell-based, human; conditions: 0.3 μM/24 h; WT cultures; n=6
[15] = Brain insulin sensitivity by fMRI with intranasal insulin, prediabetes; assay type: in vivo, human; conditions: 25 mg qd, 8 weeks
[16] = Empagliflozin 24 weeks in T2DM and HFpEF; assay type: in vivo, human; conditions: after 24 weeks; baseline 126
[17] = HFD-induced obese mice, empagliflozin 8 weeks; assay type: in vivo, mouse; design: AUC glucose / AUC insulin: unit not given beside the values
[18] = db/db mice, empagliflozin alone or with linagliptin, 8 weeks; assay type: in vivo, mouse; conditions: 10 mg/kg (of each)
Method in brief: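 Male 8-week-old db/db mice (BKS.Cg-Dock7m+/+Leprdb/J) received vehicle, SGLT2 inhibitor 10 mg/kg, or SGLT2 inhibitor plus DPP4 inhibitor (10 mg/kg each) for 8 weeks. Heterozygous db/+ mice served as non-diabetic controls. Plasma glucose, fructosamine, glycated albumin and urinary albumin-to-creatinine ratio were measured at weeks 0 and 8.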

[19] = tested on: patients with type 2 diabetes; assay: Network meta-analysis of antidiabetic medications on blood pressure; design: species or system human
CAROLINA trial = assay type: in vivo, human; conditions: 5 mg; regardless of age group
Piezo1 [20] = biological target: Piezo1 (Mus musculus, UniProt E2JF22); assay: In situ pancreas perfusion, insulin secretion
Piezo1 (Mus musculus, UniProt E2JF22), sequence (E2JF22 whole entry, the tested form may be a part): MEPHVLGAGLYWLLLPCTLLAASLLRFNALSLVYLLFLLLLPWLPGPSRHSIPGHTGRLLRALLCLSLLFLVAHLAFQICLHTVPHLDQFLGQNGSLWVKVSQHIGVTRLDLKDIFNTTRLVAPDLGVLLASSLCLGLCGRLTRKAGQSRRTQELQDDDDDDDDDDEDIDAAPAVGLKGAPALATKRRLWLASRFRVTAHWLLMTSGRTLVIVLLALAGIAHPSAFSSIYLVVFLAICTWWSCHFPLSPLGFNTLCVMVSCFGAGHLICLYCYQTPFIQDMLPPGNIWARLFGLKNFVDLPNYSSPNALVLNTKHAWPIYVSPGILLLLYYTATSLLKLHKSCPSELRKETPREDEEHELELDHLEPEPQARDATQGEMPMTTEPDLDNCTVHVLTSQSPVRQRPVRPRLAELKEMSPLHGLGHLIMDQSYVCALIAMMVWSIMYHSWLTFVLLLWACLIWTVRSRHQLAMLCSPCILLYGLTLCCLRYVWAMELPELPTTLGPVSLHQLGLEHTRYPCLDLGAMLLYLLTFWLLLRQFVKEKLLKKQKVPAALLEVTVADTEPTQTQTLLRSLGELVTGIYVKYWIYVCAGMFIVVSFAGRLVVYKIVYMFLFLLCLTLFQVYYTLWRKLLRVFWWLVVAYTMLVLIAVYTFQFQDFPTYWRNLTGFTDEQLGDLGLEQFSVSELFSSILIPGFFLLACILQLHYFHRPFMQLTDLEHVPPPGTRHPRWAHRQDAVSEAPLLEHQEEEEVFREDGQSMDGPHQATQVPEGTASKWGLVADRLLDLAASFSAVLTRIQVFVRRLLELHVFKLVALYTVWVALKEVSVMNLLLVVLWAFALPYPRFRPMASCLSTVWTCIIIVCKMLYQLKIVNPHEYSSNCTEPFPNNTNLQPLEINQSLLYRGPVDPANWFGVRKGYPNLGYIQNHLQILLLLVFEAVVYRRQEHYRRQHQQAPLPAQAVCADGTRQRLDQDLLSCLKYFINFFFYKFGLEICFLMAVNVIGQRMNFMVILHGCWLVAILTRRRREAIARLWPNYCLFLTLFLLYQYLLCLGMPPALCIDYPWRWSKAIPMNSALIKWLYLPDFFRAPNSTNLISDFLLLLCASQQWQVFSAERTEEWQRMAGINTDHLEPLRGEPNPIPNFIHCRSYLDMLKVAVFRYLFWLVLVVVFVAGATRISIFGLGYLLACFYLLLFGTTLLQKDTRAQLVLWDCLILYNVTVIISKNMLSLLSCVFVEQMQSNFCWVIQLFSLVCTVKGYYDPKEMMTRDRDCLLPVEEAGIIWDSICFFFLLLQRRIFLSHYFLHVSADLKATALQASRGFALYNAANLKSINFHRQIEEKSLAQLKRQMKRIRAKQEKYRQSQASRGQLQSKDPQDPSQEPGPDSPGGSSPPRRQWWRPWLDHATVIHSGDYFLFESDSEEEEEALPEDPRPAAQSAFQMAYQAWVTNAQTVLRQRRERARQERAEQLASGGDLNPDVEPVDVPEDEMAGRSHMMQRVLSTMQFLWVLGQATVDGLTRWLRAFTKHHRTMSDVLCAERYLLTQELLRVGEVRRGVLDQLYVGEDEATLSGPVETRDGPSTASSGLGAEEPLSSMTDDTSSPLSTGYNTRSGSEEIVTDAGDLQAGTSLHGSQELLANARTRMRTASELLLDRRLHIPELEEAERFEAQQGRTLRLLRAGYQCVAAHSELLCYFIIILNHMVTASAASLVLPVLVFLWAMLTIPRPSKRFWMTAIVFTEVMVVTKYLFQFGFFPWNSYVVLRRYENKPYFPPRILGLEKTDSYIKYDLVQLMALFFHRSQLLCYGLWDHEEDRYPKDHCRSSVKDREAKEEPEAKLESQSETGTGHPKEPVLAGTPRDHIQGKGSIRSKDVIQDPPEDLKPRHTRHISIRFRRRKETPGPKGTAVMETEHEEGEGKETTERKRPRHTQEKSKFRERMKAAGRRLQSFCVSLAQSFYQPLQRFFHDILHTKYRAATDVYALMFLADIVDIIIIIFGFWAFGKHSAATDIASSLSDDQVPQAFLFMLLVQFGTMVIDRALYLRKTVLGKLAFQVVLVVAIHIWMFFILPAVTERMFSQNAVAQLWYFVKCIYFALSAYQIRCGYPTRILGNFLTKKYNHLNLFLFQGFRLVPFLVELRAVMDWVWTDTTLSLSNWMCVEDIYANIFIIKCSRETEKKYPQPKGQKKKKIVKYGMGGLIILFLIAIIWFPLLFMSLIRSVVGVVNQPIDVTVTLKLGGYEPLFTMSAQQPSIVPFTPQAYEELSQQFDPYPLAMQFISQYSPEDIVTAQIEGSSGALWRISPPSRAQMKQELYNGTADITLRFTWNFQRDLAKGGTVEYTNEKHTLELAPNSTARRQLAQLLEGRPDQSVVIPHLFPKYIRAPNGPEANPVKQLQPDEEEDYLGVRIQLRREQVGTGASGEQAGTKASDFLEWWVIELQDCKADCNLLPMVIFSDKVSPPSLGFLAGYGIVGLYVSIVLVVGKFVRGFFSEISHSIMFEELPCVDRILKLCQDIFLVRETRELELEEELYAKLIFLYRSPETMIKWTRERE
Method in brief: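 Mice were β-cell-specific Piezo1 knockouts (RIP-Cre+Piezo1f/f). Insulin secretion was measured by in situ pancreas perfusion.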

Piezo1 [21] = biological target: Piezo1 (Homo sapiens, UniProt Q92508); assay: Ca2+ imaging in human β-cells; assay type: cell-based
Method in brief: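 Human β-cells loaded for Ca2+ imaging. Amplitude of glucose-induced [Ca2+]i oscillations recorded with and without a Piezo1-inhibiting test compound.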

[22] = 4-week treatment of DIO mice, body weight loss; assay type: in vivo, mouse; conditions: s.c., 4 weeks, human equivalent doses
[23] = 1.5 mg once weekly; 95% CI 0.79, 0.99; cited from earlier work
[24] = EVOLVE study, insulin detemir in pregnancy; assay type: in vivo, human; conditions: 727 vs 730 women
Method in brief: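 […] in women with pre-existing diabetes comparing the test basal insulin with another basal insulin. The primary endpoint was the number of women completing ≥22 weeks of gestation without major congenital malformations, perinatal death or neonatal death. It was analysed as crude and adjusted risk difference between treatment groups.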

neprilysin [25] = biological target: neprilysin (Homo sapiens, UniProt P08473); assay: Mixed meal after single dose sacubitril/valsartan, healthy males; assay type: in vivo; conditions: 194 mg sacubitril / 206 mg valsartan single dose
neprilysin (Homo sapiens, UniProt P08473), sequence (P08473 whole entry): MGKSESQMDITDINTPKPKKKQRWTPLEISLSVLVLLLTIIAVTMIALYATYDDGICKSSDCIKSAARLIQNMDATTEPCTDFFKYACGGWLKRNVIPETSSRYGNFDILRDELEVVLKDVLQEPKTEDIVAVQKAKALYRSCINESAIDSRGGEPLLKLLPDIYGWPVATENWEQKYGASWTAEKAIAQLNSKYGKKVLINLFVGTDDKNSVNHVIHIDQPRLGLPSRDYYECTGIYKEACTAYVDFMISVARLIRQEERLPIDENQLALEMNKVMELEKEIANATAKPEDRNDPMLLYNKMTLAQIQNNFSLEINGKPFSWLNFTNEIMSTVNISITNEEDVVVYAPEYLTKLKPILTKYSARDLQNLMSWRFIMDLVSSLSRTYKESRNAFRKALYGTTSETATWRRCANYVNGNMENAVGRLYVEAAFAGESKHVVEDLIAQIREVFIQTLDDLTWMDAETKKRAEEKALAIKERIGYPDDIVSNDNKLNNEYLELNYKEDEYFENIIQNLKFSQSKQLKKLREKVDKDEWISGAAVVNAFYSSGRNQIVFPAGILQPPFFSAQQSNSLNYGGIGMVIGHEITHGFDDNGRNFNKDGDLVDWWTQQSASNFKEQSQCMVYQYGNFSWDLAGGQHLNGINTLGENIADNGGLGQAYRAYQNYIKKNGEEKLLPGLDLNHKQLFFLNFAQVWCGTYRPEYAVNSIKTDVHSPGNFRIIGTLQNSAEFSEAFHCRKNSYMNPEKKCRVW

[26] = seven- and ninety-day treatment

For `NC(=O)c1ncn([C@@H]2O[C@H](COP(=O)(O)O)[C@@H](O)[C@H]2O)c1N` [AICAR, 5-aminoimidazole-4-carboxamide ribonucleotide], the “DMOG-induced abnormalities (HIF, VEGF, ZO-1, vimentin, migration)” value [1] was “fully prevented”.
With `O=C1NC(=O)/C(=C/c2ccc3c(c2)OC(F)(F)O3)S1` [AS604850] the “reduction of F-actin depolymerisation by GIP stimulation” value (Arrb2+/+ beta cells) was ~ 30%.
In the case of `Nc1ncnc2c1ncn2[C@@H]1O[C@H](CO[P@](=O)(O)O[P@](=O)(O)O[P@@](=O)(O)S)[C@@H](O)[C@H]1O` [ATPγS], the glucose uptake (C2C12 murine myotubes) is reported as “increased glucose uptake”.
With `O=C(COc1ccc(C(=O)c2ccccc2)cc1)NC1CCN(Cc2ccccc2)CC1` [AdipoRon] the HFD-induced weight gain (adiponectin receptor) was “reduced”.
For `CC(O)CC(=O)O` (stereo not drawn) [Beta-hydroxybutyrate, beta-hydroxybutyrate], the “increase in heart rate vs placebo” value ([2]; n=17) was 13.7 ± 1.2 bpm and the “beta-hydroxybutyrate levels during infusion” value ([2]; placebo 0.1 ± 0.6) was 2.4 ± 0.6 mM.
In the case of `Cc1ccc([C@@H]2O[C@H](CO)[C@@H](O)[C@H](O)[C@H]2O)cc1Cc1ccc(-c2ccc(F)cc2)s1` [CANA, canagliflozin], the “HHF alone HR vs placebo” value (CREDENCE trial; 95% CI 0.47-0.80) is reported as 0.61, the “HHF/CV death HR vs placebo” value (CREDENCE trial; 95% CI 0.57, 0.83, median 2.6 years) is reported as 0.69 and the “reduction of risk of HHF/CV death” value (CREDENCE trial; overall population) is reported as 31%. The “participants with >30% decline” value [3] was 4%.
For `CCOc1ccc(Cc2cc([C@@H]3O[C@H](CO)[C@@H](O)[C@H](O)[C@H]3O)ccc2Cl)cc1` [DAPA, dapagliflozin], the “hepatic uptake of fatty acids vs placebo” value ([4]; 10 mg/day) was “increased” and the “plasma NT-proBNP levels” value [4] was “unaffected”.
With `C[C@H](NC(=O)Cc1cc(F)cc(F)c1)C(=O)N[C@H](C(=O)OC(C)(C)C)c1ccccc1` [DAPT] the IL-17A secretion (Notch pathway) was “significantly inhibited”.
With `CC/C=C\C/C=C\C/C=C\C/C=C\C/C=C\C/C=C\CCC(=O)O` [DHA, docosahexaenoic acid] the “DMOG-induced abnormalities (HIF, VEGF, ZO-1, vimentin, migration)” value [1] was “fully prevented”.
For `OC[C@H]1O[C@@H](c2ccc(Cl)c(Cc3ccc(O[C@H]4CCOC4)cc3)c2)[C@H](O)[C@@H](O)[C@@H]1O` [EMPA, empagliflozin], the “myocardial glucose uptake (MGU)” value ([5]; 18F-FDG PET, placebo 1.4±0.6) was 0.6±0.6 μmol/100g/min, the “48-hour mean blood glucose” value ([5]; four weeks, placebo 9.4 ± 2.2) was 8.0 ± 0.9 and the “reduction of postabsorptive myocardial glucose uptake” value ([5]; in vivo) was 57%. For the same compound, the “circulating FFA” value ([5]; placebo 0.8±3) was 1.0 ± 0.4 mmol/L, the FFA esterification rate ([5]; placebo 1.1±0.6) was 1.3±0.7 μmol/100g/min and the “myocardial FFA oxidation rate” value ([5]; placebo 8.0±3.1) was 7.2±3.1 μmol/100g/min. The “total FFA uptake rate” value ([5]; placebo 9.1±3.2) was 8.4±3.6 μmol/100g/min, the myocardial oxygen consumption ([5]; placebo 9.77 ± 1.34) was 8.97 ± 1.11 ml/100g/min and the “myocardial external energy efficiency” value ([5]; placebo 27.7±4.5) was 29.5±7.3%. The 3-hydroxybutyrate ([5]; placebo 65 ± 8) was 130 ± 17 µmol/L, the “24-hour mean arterial pressure” value ([5]; placebo 92±8) was 88±5 mmHg and the “13C labeling of lactate” value ([6]; 1 μM, 35 min, 13C glucose perfusion, vehicle 58 ± 2) was 50 ± 3%. For the same compound, the glucose-6-phosphate content ([6]; 1 μM, 35 min, vehicle 5.2 ± 0.8) was 3.3 ± 0.4 AU, the “13C labeling of α-KG” value ([6]; 13C palmitate perfusion, vehicle 79 ± 1) was 86 ± 1% and the “circulating PYY vs placebo” value ([7]; 12-weeks, 3-hour mixed meal tolerance test, P = 0.003) was “elevated”. For the same compound, the “circulating GLP-1 vs placebo (GEE)” value ([7]; overall across follow-up, P = 0.016) was “higher”, the myocardial perfusion (rats with CHF; long-term (90 days)) was “increased” and the exercise capacity (rats with CHF; long-term (90 days), p=0.06) was “increased”. For the same compound, the “LV EDP” value (rats with CHF; [26]) was “reductions”, the “LV ESP” value (rats with CHF; [26]) was “increases” and the “patients with insulin dose reduction >10%” value [8] was 14.0%.
With `CC(C)OC(=O)C(C)(C)Oc1ccc(C(=O)c2ccc(Cl)cc2)cc1` [Fenofibrate] the “CAN outcome OR” value [9] was 0.91.
With `CC(=O)C=O` [MGO, methylglyoxal] the “increase of circulating neutrophils vs PBS” value ([10]; 25μg iv bolus, after 10 min) was 7 fold, the “increase of hepatic neutrophils” value ([10]; 10 min post injection) was 9 fold and the “decrease of CD11b expression in the aorta” value ([10]; after 10 min) was 19.9 fold. The “macrophage numbers in the liver” value ([10]; after 72h, control 24.2±6.8) was 35.7±6.5 macrophages per microscopic view, the “impairment of tube formation capacity” value [11] was ~ 70% and the “impairment of cell migration” value ([11]; transwell assay) was ~ 30%.
With `CCOC(=O)N1CCC(CN(Cc2ccc(Cl)cc2)Cc2ccc([N+](=O)[O-])s2)C1` (stereo not drawn) [SR9009] the “decrease of glucose-stimulated insulin secretion” value (Rev-erbα) was 70%.
With `CCOC(=O)[C@H](C)C[C@@H](Cc1ccc(-c2ccccc2)cc1)NC(=O)CCC(=O)O` [Sacubitril, sacubitril] the “increase of exogenous glucagon levels (iAUC0-60 min)” value (neprilysin [12]) was 1.9 fold.
For `C[C@H](CCC(=O)NCCS(=O)(=O)O)[C@H]1CC[C@H]2[C@@H]3[C@H](O)C[C@@H]4C[C@H](O)CC[C@]4(C)[C@H]3C[C@H](O)[C@]12C` [TCA, taurocholic acid], the “plasma glucose iAUC 0-180 min” value [13] was 568 ± 38 mmol·min/L.
With `C[C@@H]1C[C@H]2[C@@H]3CCC4=CC(=O)C=C[C@]4(C)[C@@]3(F)[C@@H](O)C[C@]2(C)[C@@]1(O)C(=O)CO` [dexamethasone] the “reduction of basal and insulin-stimulated glucose uptake” value [14] was ~ 50%.
With `OC[C@H]1O[C@@H](c2ccc(Cl)c(Cc3ccc(O[C@H]4CCOC4)cc3)c2)[C@H](O)[C@@H](O)[C@@H]1O` [empagliflozin] the “hypothalamic blood flow response to intranasal insulin” value [15] was “significant insulin-induced decrease”, the “left ventricular mass index (LVMI)” value [16] was 111,1 g/m2 and the body weight ([17]; 10mg/kg, 8 weeks, HFD 49.5 ± 2.8) was 41.2 ± 1.5 g. The fat mass ([17]; HFD 17.6 ± 3.4) was 10.7 ± 2.6 g, the AUC insulin ([17]; HFD 9617± 242) was 6263 ± 337 and the AUC glucose ([17]; HFD 38739± 1750) was 27714 ± 1052. The “plasma glucose, fructosamine, glycated albumin and UACR” value [18] was “decreased”, the “systolic blood pressure, empagliflozin vs dapagliflozin” value ([19]; CI -2.35 to -0.12) was -1.24 mmHg and the “diastolic blood pressure, mean difference versus placebo” value ([19]; network meta-analysis) was -1.73 mmHg.
For `CC#CCn1c(N2CCC[C@@H](N)C2)nc2c1c(=O)n(Cc1nc(C)c3ccccc3n1)c(=O)n2C` [linagliptin], the “hypoglycaemia rates vs glimepiride” value (CAROLINA trial) was “significantly lower”.
With `Clc1cccc(Cl)c1CSc1nnc(-c2cnccn2)s1` [yoda1] the “increase of insulin secretion” value (Piezo1 [20]; glucose alone almost 3-fold) was ~ 7 fold.
For GsMTx4, the “reduction of insulin release” value (Piezo1 [20]) was > 30% and the “reduction of amplitude of glucose-induced [Ca2+]i oscillations” value (Piezo1 [21]) was ~ 80%.
For dulaglutide, the “body weight loss vs vehicle” value [22] is listed as -2.5% and the “MACE-3 hazard ratio vs placebo” value [23] is listed as 0.88.
In the case of insulin detemir [IDet], the “risk of major congenital malformations, perinatal or neonatal deaths vs other basal insulin” value [24] is reported as “not associated with excess risk”.
For “sacubitril / valsartan [sacubitril/valsartan]”, the “increase of postprandial glucagon levels (iAUC0-240 min)” value (neprilysin [25]) was 2.7 fold.

From PMC7445463 (Diabetologia, 2020)
